# NR2E3 ag-1 – agonists of human nuclear receptor NR2E3; Q9Y5X4; GST-NR2E3/biotin-RetCOR TR-FRET, 1536-well; inhibition of corepressor binding, % at 4.78 µM; 0.12% of 320,000 active; AID 2300;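 active = percent inhibition above the cutoff of mean plus 3 SD of all tested compounds, set per screening campaign, cut at about 20% in these data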;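 note: 0% = DMSO wells and 100% = biotin wells as full block of FRET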
# Target sequence (Q9Y5X4 whole entry, looked up): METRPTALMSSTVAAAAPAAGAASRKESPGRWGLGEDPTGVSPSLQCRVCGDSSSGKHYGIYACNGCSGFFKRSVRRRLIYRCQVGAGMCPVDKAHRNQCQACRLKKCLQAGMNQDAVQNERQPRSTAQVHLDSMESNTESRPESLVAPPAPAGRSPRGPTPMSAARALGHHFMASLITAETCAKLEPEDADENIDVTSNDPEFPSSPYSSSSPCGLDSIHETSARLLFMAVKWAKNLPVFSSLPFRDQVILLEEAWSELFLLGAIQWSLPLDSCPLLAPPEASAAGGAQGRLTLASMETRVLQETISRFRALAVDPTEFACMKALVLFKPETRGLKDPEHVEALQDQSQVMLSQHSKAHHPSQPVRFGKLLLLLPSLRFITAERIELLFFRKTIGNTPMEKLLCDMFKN
#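 System: GST-tagged NR2E3 plus biotinylated RetCOR corepressor; Amount: 1.35 nM GST-tagged NR2E3 final; Dosing: single nominal compound dose of 4.8 µM; Schedule: 5 h incubation at 4 °C; Technique: TR-FRET with europium anti-GST and streptavidin-D2, 340 nm excitation; Controls: biotin wells as high control, 0.6% DMSO wells as low control.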
# JMJD2C inh – inhibitors of human GASC-1 (JMJD2C) demethylase. Q9H3R0. GST-JMJD2C(1-420) H3K9me3 demethylation, DELFIA europium. inhibition, % at 2.35 µM. 0.069% of 330,000 active. AID 2099;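 active = more than half of a compound's replicate wells show inhibition beyond 50%, single wells judged on their own value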;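 note: signal counts dimethyl H3K9 product captured on neutravidin plate; 0% = median of DMSO wells and 100% = 0.3 times that DMSO median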
# DAX1 inh-1 – blocks DAX1 repression of SF-1 activated StAR promoter; HEK293T StAR-luciferase reporter, SF-1/DAX-1 repression relief; AID 652010; 1.1% of 370,000 active; inhibition, % at 6.8 µM;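 active = inhibition above the mean over all tested compounds plus 3 SD, cut at about 3.6% in these data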;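 note: 0% = DAX-1 cells with DMSO and 100% = cells lacking DAX-1 with DMSO; higher inhibition means more luminescence from relief of DAX-1 repression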
# SMARCA2 act – SMARCA2 function activation, primary screen; 1% of 370,000 active; AID 652017; activation, % at 9.1 µM; MG213 cells, MMTV-luciferase reporter, dexamethasone, overnight; in the data active = activation above about 7.8%;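 note: 0% = vehicle wells and 100% = reference activator wells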
# NR2E3 ag-2 – human photoreceptor-specific nuclear receptor agonism | CHO-S Gal4-NCOR/VP16-NR2E3 two-hybrid, luciferase | inhibition of corepressor binding, % at 3.98 µM | 0.35% of 360,000 active;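 active = inhibition above the mean of all tested compounds plus 3 SD, cut at about 70% in these data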;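 note: 0% = DMSO with NR2E3 transfected cells and 100% = cells lacking NR2E3 construct; higher means lower luciferase signal from less NR2E3 corepressor binding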
# DAX1 inh-2 – NR0B1 (DAX1) inhibition. inhibition, % at 6.75 µM. 0.99% of 340,000 active. P51843. HEK293 Gal4-DAX1 luciferase reporter, luminescence;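 active = inhibition above the mean over all tested compounds plus 3 SD, cut at about 4.2% in these data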;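 note: 0% = DAX1-transfected cells with DMSO and 100% = empty-vector control cells with DMSO; inhibition shows as a rise in luminescence from relieved DAX1 repression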
# Target sequence (P51843 207-470 limits assumed): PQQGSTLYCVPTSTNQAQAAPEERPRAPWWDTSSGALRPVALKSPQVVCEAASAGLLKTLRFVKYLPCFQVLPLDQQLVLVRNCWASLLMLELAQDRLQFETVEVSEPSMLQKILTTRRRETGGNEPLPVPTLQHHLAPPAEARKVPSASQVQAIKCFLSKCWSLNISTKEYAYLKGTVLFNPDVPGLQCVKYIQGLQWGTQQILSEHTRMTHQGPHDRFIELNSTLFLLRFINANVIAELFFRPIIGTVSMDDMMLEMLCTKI
# SMARCA2 act conf – confirmation of SMARCA2 (BRM) function activators. shares compounds with SMARCA2 act. MG213 cells, MMTV-luciferase with dexamethasone, luminescence, overnight; MG213 cells expressing E1A, Rb sequestered; DMSO wells 0%, reference activator 100%. activation, % at 9.1 µM. 30% of 3,500 active;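 active = activation above its plate's cutoff, the mean activation of tested wells plus 3 SD, cut at about 7.9% in these data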
# GAL4-VP16 Luc – counter-screen for SMARCA2 activators: GAL4-VP16 luciferase reporter activation; shares compounds with SMARCA2 act; HEK293 GAL4-VP16 pG5luc reporter, luciferase luminescence; scaled: DMSO wells 0%, SAHA wells 100%; activation, % at 9.1 µM; 41% of 3,500 active;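 active = activation above the solvent-only control well mean plus 3 SD, averaged across control plates, cut at about 5.2% in these data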
# The depositor's hits bear a star; nt = no result shown. An excerpt weighted towards active compounds, which were near 3.2% of everything screened.
SMILES,NR2E3 ag-1,JMJD2C inh,DAX1 inh-1,SMARCA2 act,NR2E3 ag-2,DAX1 inh-2,SMARCA2 act conf,GAL4-VP16 Luc
COc1cc(/C=C(\C#N)c2nc3ccccc3[nH]2)cc(OC)c1O,-1.8,-24.4,-0.3,8.2*,-54.8,1.2,5.4,5.7*
O=C(C1CCCN1S(=O)(=O)c1ccc([N+](=O)[O-])cc1)N1CCN(c2ccccc2)CC1 (stereo not drawn),nt,nt,0.8,-4.9,nt,nt,nt,nt
CCCC[C@H](C(=O)N(CC)c1ccccc1)[C@@H](O)c1ccc(C(C)=O)cc1,nt,nt,-1.6,-3.1,nt,nt,nt,nt
COC(=O)c1cc2ccsc2n1Cc1nc(-c2cccc(Cl)c2)oc1C,0.1,-3.4,0.7,11.6*,-14.8,0.8,-6.2,0.2
CCCCC#Cc1ccccc1COC[B-](F)(F)F,nt,nt,0.2,16.7*,nt,nt,7.9*,5.9*
COc1cccc(CC(NC(C)=O)C(=O)NC2CCN(c3c4c(nc5ncnn35)CCC4)CC2)c1 (stereo not drawn),nt,nt,-1.0,8.4*,-21.3,0.0,-2.1,-0.2
COC(=O)[C@]12C[C@H](CC(=O)NCC34CC5CC(CC(C5)C3)C4)C(=O)N(Cc3ccc4c(c3)OCO4)C1=C[C@H](C(C)C)O[C@@H]2C1CC1,nt,nt,-1.6,-2.6,nt,nt,nt,nt
CCCCOc1ccc(C(=O)Nc2ccc(N3CCN(C(=O)C(C)C)CC3)cc2)cc1,1.2,7.1,-1.2,-5.3,8.5,-0.1,nt,nt
COc1cc(C2Nc3ccccc3C(=O)N2c2ccc(Cl)cc2)c(Cl)cc1OCC(=O)O (stereo not drawn),2.6,1.9,4.0*,10.4*,-192.4,2.9,12.0*,9.5*
COC(=O)[C@H](C(C)C)N(CCc1cn(Cc2ccc(C)cc2)nn1)S(=O)(=O)c1ccccc1Br,nt,nt,-1.8,-3.6,nt,nt,nt,nt
COc1ccc(-c2nnc(SCc3cccc(F)c3)n2-c2ccccc2)cc1,nt,nt,-0.1,0.4,nt,nt,nt,nt
C/C(=N\NC(=O)c1ccccn1)c1ccc(Cl)cc1,-0.1,-13.0,3.2,5.5,-94.4,nt,nt,nt
COc1nc(-c2ccccc2)nnc1-c1ccccc1,nt,-6.0,3.2,10.5*,-89.9,2.1,7.2,12.8*
CCCOc1ccc(/C(O)=C2\C(=O)C(=O)N(c3ccccn3)C2c2ccccc2F)cc1C (stereo not drawn),9.9,-0.8,0.5,14.7*,14.7,0.7,4.9,3.7
C(=C\c1nccc2c1[nH]c1ccccc12)/c1ccccc1,2.0,-3.5,0.8,6.4,-57.7,1.6,nt,nt
Cc1ccc(CN2CCCCC(NC(=O)c3cccc(C(F)(F)F)c3)C2=O)cc1 (stereo not drawn),nt,nt,0.2,-2.5,nt,nt,nt,nt
CCCC[C@H]1C2CC(OC(=O)Nc3cccc(C#N)c3)C(C2)[C@H]2CCCCN21 (stereo partly drawn),nt,nt,0.4,-0.9,nt,nt,nt,nt
c1ccc(-c2ccc3c(n2)CCCN3Cc2ccccn2)cc1,nt,nt,1.4,8.9*,nt,nt,2.6,8.7*
CC1=Cc2ccccc2C(C#N)N1C(=O)c1ccccc1 (stereo not drawn),2.9,-2.4,0.4,-4.8,-35.2,1.1,nt,nt
Nn1c(SCC(=O)Nc2nccs2)nnc1-c1cc(-c2ccccc2)n[nH]1,nt,nt,1.2,9.6*,nt,nt,5.1,2.2
COc1ccc(C2/C(=C(/O)c3ccc(C)cc3)C(=O)C(=O)N2c2ccccn2)cc1OC (stereo not drawn),1.1,0.5,-0.3,-2.3,-22.9,-0.2,nt,nt
CC1CCCCN1C(=O)CSc1nnc(-c2ccccc2O)o1 (stereo not drawn),-2.9,10.7,1.8,8.9*,-98.9,1.8,1.7,10.1*
CC(=O)c1ccc(NC(=O)CSc2nc(=O)cc(N)n2-c2ccccc2)cc1,-2.8,-14.5,0.3,8.6*,-63.9,1.3,6.7,8.8*
C[C@@H]1[C@@H](O)C[C@@]2(C[C@H](O)c3cc(Cl)cc(Cl)c3O2)O[C@H]1c1ccccc1Cl,nt,nt,0.2,-1.5,nt,nt,nt,nt
O=C(NN1CCOCC1)c1cc(Cl)ccc1Cl,6.8,6.7,-0.9,0.1,26.4,0.8,nt,nt
SMILES,NR2E3 ag-1,JMJD2C inh,DAX1 inh-1,SMARCA2 act,NR2E3 ag-2,DAX1 inh-2,SMARCA2 act conf,GAL4-VP16 Luc
Cc1cc(/C=C2\SC(=S)N(Cc3ccco3)C2=O)c(C)n1-c1cccnc1,nt,2.3,-0.4,5.4,-31.9,-1.0,nt,nt
COc1cc(Cl)c(CNC[C@H]2O[C@@H](n3ccc(=O)[nH]c3=O)[C@H](O)[C@@H]2O)c(Cl)c1O,nt,nt,0.0,10.2*,2.2,-0.8,-0.4,0.7
O=C(c1ccc([N+](=O)[O-])o1)N1CCc2ccccc21,1.2,nt,-0.9,1.8,8.9,0.9,nt,nt
CCC(=O)Nc1cccc(NC(=S)NC(=O)c2cc3ccccc3o2)c1,2.4,0.9,2.1,11.6*,-13.6,2.1,-1.7,15.3*
Cc1cccc(-n2c(C)c(-c3ccccc3)[nH]c2=S)c1,6.5,15.4,-0.7,-1.4,-17.4,-0.5,nt,nt
Cn1c(C(=O)Nc2ccccc2)cc2sccc21,1.9,-0.8,1.0,9.2*,-69.2,3.8,8.7*,7.2*
CCn1c(SCC(=O)Nc2ccc(S(=O)(=O)Nc3cc(C)nc(C)n3)cc2)nc2sc(C)c(C)c2c1=O,nt,nt,-0.7,2.7,nt,nt,nt,nt
O=C(Nc1ccc(CN2CCOCC2)cc1)c1cccs1,-4.3,-3.5,0.7,8.5*,-64.7,1.0,6.0,4.7
CCc1ccccc1OCC(=O)OCC(=O)Nc1cc(C)on1,1.4,-10.9,3.8*,8.3*,-37.7,-0.3,-2.1,0.4
O=C1C(=O)N(CCN2CCOCC2)C(c2ccncc2)/C1=C(/O)c1ccc2c(c1)OCO2 (stereo not drawn),5.0,-19.1,-0.2,-0.9,19.6,0.8,nt,nt
O=C(CNc1cccc(Cl)c1)c1ccc(Br)cc1,2.8,-0.5,-0.5,8.9*,-16.4,0.7,9.8*,-0.6
O=C(CN1C(=O)c2ccccc2S1(=O)=O)NCc1ccccc1,4.6,-4.1,-0.4,-0.7,-11.3,0.2,nt,nt
CCOC(=O)CNC(=O)N(C)[C@H]1C[C@H]2c3[nH]c4c(-c5cccc(C)c5)cccc4c3CCN2C(=O)[C@H]1[C@H](C)O,nt,nt,-0.4,4.4,nt,nt,nt,nt
Cc1ccc(/C=C(\C#N)c2nc3ccccc3[nH]2)s1,-3.3,-3.3,3.2,10.4*,-101.1,1.4,18.9*,10.8*
C#CCNC(=O)C[C@H]1C(=O)N(CCCOC)C2=CCCC[C@@]21C(=O)OCC,nt,nt,-0.1,1.8,nt,nt,nt,nt
COc1cc(NC(=O)CSc2cc(C)c3cc(C)cc(C)c3n2)c(C(=O)O)cc1OC,-2.8,-22.8,1.0,8.4*,-20.2,-1.6,2.4,-1.0
O=C(C1CCCN(S(=O)(=O)c2ccc(F)cc2)C1)N1CCN(Cc2ccccc2)CC1 (stereo not drawn),nt,nt,-2.0,1.4,nt,nt,nt,nt
O=C(COC(=O)Cc1ccc(S(=O)(=O)N2CCOCC2)s1)Nc1ccccc1,nt,5.7,-2.2,8.1*,9.6,-0.2,2.2,0.7
O=C(NCCCN1CCOCC1)C1CCN(S(=O)(=O)c2ccccc2)CC1,-2.2,33.9,-2.0,-1.4,-19.4,1.3,nt,nt

# From PubChem
